# Test results reported in ChEMBL document CHEMBL1817631, “Synthesis and characterization of tritylthioethanamine derivatives with potent KSP inhibitory activity” (Bioorg Med Chem, 2011).
# The source made the active and inactive calls. The rule behind the calls is not given here.
# What was measured:
# TK-10 = test: Growth inhibition of human TK10 cells; assay type: functional
# NCI-H226 = test: Growth inhibition of human NCI-H226 cells; assay type: functional
# CCRF-CEM = test: Growth inhibition of human CCRF-CEM cells; assay type: functional
# SK-OV-3 [1] = test: Growth inhibition of human SKOV3 cells; assay type: functional
# OVCAR-4 = test: Growth inhibition of human OVCAR4 cells; assay type: functional
# OVCAR-8 = test: Growth inhibition of human OVCAR8 cells; assay type: functional
# [2] = biological target: Kinesin-like protein KIF11 (Homo sapiens, UniProt P52732); test: Inhibition of human recombinant microtubule-activated KSP motor domain ATPase activity after 10 mins by end-point assay
# Kinesin-like protein KIF11, sequence (P52732 whole entry, the tested form may be a part): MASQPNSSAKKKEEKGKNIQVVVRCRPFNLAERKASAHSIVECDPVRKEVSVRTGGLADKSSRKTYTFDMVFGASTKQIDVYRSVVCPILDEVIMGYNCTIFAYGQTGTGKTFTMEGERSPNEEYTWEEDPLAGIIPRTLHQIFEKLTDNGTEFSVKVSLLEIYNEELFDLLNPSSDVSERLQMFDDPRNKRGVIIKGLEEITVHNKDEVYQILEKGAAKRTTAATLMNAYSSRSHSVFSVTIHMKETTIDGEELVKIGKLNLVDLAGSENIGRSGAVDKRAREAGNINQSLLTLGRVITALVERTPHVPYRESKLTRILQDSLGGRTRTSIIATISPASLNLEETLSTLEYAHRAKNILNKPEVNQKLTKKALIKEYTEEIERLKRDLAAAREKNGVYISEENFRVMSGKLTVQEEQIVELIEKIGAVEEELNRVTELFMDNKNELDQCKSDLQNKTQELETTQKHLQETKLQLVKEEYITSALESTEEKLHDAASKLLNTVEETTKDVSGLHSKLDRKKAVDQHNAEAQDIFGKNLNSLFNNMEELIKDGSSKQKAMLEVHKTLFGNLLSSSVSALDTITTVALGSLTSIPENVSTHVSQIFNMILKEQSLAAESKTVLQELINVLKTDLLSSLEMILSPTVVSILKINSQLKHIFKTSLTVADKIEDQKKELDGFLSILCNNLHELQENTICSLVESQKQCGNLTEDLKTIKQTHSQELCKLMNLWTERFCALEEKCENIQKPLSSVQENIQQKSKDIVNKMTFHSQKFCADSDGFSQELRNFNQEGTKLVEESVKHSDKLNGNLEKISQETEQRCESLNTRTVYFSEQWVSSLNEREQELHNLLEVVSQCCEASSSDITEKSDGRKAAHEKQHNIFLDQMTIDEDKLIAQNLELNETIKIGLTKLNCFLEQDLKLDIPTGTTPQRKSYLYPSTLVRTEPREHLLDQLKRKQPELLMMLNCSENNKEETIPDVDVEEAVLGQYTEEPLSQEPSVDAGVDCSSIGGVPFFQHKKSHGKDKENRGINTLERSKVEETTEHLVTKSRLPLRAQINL
# U-251 = test: Growth inhibition of human U251 cells; assay type: functional
# ACHN = test: Growth inhibition of human ACHN cells; assay type: functional
# M14 = test: Growth inhibition of human M14 cells; assay type: functional
# COLO 205 = test: Growth inhibition of human COLO205 cells; assay type: functional
# HeLa [3] = test: Effect on interphase microtubule organization in human HeLa cells at 1 uM; assay type: functional, cell-based
# Procedure, shortened: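 HeLa cells were grown in MEM/Earle's BSS with 10% FBS at 37 °C and 5% CO2, then treated 4 h with 1 μM compound or 0.1% DMSO carrier. Cells were fixed in 100% MeOH at −20 °C and blocked in PBS-5% BSA. They were stained overnight at 4 °C with mouse anti-tubulin and for DNA, then imaged by epifluorescence with structured illumination.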
# SF-539 = test: Growth inhibition of human SF539 cells; assay type: functional
# HT-29 = test: Growth inhibition of human HT-29 cells; assay type: functional
# SK-MEL-28 = test: Growth inhibition of human SK-MEL-28 cells; assay type: functional
# MOLT-4 = test: Growth inhibition of human MOLT4 cells; assay type: functional
# [4] = biological target: T1, Kinesin-like protein Klp61F (Drosophila melanogaster) (UniProt P46863); test: Inhibition of Drosophila melanogaster Klp61F in S2 cells at 100 uM up to 7 hrs by immunofluorescence analysis; assay type: cell-based
# T1 sequence (whole entry): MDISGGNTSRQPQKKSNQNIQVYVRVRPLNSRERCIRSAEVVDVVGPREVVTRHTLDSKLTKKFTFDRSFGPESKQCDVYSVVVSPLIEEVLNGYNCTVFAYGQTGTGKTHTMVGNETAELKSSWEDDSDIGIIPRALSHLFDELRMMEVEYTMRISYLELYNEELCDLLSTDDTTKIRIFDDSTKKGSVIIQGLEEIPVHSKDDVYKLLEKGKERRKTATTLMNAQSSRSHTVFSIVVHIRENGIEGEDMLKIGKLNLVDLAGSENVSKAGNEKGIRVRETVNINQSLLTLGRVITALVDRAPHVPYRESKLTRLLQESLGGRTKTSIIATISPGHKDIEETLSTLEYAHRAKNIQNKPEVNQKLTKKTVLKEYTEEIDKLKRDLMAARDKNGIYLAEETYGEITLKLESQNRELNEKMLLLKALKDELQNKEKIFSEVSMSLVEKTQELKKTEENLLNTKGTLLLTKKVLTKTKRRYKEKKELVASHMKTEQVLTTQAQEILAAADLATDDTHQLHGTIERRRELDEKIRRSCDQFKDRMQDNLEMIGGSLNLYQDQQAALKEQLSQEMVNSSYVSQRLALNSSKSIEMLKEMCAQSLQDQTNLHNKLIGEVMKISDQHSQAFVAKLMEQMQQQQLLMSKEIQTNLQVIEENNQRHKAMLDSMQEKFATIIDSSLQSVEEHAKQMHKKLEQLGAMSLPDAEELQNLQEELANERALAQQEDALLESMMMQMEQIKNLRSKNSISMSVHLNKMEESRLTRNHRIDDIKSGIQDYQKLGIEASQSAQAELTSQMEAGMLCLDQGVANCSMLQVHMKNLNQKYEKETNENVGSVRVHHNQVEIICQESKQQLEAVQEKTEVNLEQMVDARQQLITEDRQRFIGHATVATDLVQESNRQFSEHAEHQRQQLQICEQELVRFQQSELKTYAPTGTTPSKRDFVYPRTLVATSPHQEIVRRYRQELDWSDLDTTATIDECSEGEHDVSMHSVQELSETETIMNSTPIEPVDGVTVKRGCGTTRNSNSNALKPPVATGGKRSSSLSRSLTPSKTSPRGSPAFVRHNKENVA
# Procedure, shortened: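 Drosophila S2 cells were exposed to compound over a three-log concentration range up to 100 μM, with treatments extending up to 7 h. Bipolar spindle formation was scored by immunofluorescence.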
# HCC 2998 = test: Growth inhibition of human HCC2998 cells; assay type: functional
# K562 = test: Growth inhibition of human K562 cells; assay type: functional
# [5] = Growth inhibition of human […] cells; assay type: functional
# SF-268 = test: Growth inhibition of human SF268 cells; assay type: functional
# SNB-19 = test: Growth inhibition of human SNB19 cells; assay type: functional
# 786-0 = test: Growth inhibition of human 786-0 cells; assay type: functional
# SF-295 = test: Growth inhibition of human SF295 cells; assay type: functional
# NCI-H23 = test: Growth inhibition of human NCI-H23 cells; assay type: functional
# HCT-15 = test: Growth inhibition of human HCT15 cells; assay type: functional
# UACC-62 = test: Growth inhibition of human UACC62 cells; assay type: functional
# A549 = test: Growth inhibition of human A549 cells; assay type: functional
# IGROV-1 = test: Growth inhibition of human IGROV1 cells; assay type: functional
# Malme-3M = test: Growth inhibition of human MALME-3M cells; assay type: functional
# SN12C = test: Growth inhibition of human SN12C cells; assay type: functional
# LOX IMVI = test: Growth inhibition of human LOXIMVI cells; assay type: functional
# SR = test: Growth inhibition of human SR cells; assay type: functional
# SK-MEL-5 = test: Growth inhibition of human SK-MEL-5 cells; assay type: functional
# HeLa [6] = test: Inhibition of bipolar spindle formation in human HeLa cells at 1 uM; assay type: functional, cell-based
# Procedure, shortened: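 HeLa cells were grown in MEM with Earle's BSS, 10% FBS, sodium bicarbonate and pyruvate at 37°C in 5% CO2. They were exposed to compound in DMSO for 4 h, with 0.1% DMSO as carrier control. Cells were fixed in −20°C methanol and immunostained for tubulin, with DNA counterstained. Bipolar spindle formation was scored in 100 mitotic cells per condition.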
# HOP-62 = test: Growth inhibition of human HOP62 cells; assay type: functional
# SW-620 = test: Growth inhibition of human SW620 cells; assay type: functional
# SK-OV-3 [7] = test: Ratio of GI50 for human M14 cells to GI50 for human SK-OV-3 cells; assay type: functional
# HCT-116 = test: Growth inhibition of human HCT116 cells; assay type: functional
# UO-31 = test: Growth inhibition of human UO31 cells; assay type: functional
# NCI-H322M = test: Growth inhibition of human NCI-H322M cells; assay type: functional
# EKVX = test: Growth inhibition of human EKVX cells; assay type: functional
# NCI-H522 = test: Growth inhibition of human NCI-H522 cells; assay type: functional
# SNB-75 = test: Growth inhibition of human SNB75 cells; assay type: functional
# UACC-257 = test: Growth inhibition of human UACC257 cells; assay type: functional
# SK-MEL-2 = test: Growth inhibition of human SK-MEL-2 cells; assay type: functional
# OVCAR-3 = test: Growth inhibition of human OVCAR3 cells; assay type: functional
# CAKI-1 = test: Growth inhibition of human Caki1 cells; assay type: functional
# OVCAR-5 = test: Growth inhibition of human OVCAR5 cells; assay type: functional
# HL-60(TB) = test: Growth inhibition of human HL-60(TB) cells; assay type: functional
smiles,measurement,setting,value
COc1ccc(C(SCCN)(c2ccccc2)c2ccccc2)cc1,GI50,TK-10,1560 nM
same,GI50,NCI-H226,1740 nM
same,GI50,CCRF-CEM,160 nM
same,GI50,SK-OV-3 [1],80 nM
same,GI50,OVCAR-4,1400 nM
same,GI50,OVCAR-8,120 nM
same,IC50,[2],136 nM
same,GI50,U-251,50 nM
same,GI50,ACHN,690 nM
same,GI50,M14,30 nM
same,GI50,COLO 205,210 nM
same,Activity,HeLa [3],inactive
same,GI50,SF-539,250 nM
same,GI50,HT-29,350 nM
same,GI50,SK-MEL-28,640 nM
same,GI50,MOLT-4,500 nM
same,inhibition,[4],inactive
same,GI50,HCC 2998,240 nM
same,GI50,K562,40 nM
same,GI50,[5],310 nM
same,GI50,SF-268,150 nM
same,GI50,SNB-19,340 nM
same,GI50,786-0,400 nM
same,GI50,SF-295,180 nM
same,GI50,NCI-H23,510 nM
same,GI50,HCT-15,50 nM
same,GI50,UACC-62,400 nM
same,GI50,A549,100 nM
same,GI50,IGROV-1,150 nM
same,GI50,Malme-3M,220 nM
same,GI50,SN12C,130 nM
same,GI50,LOX IMVI,500 nM
same,GI50,SR,130 nM
same,GI50,SK-MEL-5,50 nM
same,inhibition,HeLa [6],Active
same,GI50,HOP-62,660 nM
same,GI50,SW-620,70 nM
same,RatioGI50,SK-OV-3 [7],1250
same,GI50,HCT-116,40 nM
same,GI50,UO-31,500 nM
same,GI50,NCI-H322M,60 nM
same,GI50,EKVX,390 nM
same,GI50,NCI-H522,40 nM
same,GI50,SNB-75,600 nM
same,GI50,UACC-257,700 nM
same,GI50,SK-MEL-2,60 nM
same,GI50,OVCAR-3,150 nM
same,GI50,CAKI-1,190 nM
same,GI50,OVCAR-5,570 nM
CCOC(=O)C1=C(C)NC(=S)NC1c1cccc(O)c1 (centres undefined) [MONASTROL],GI50,HL-60(TB),25100 nM
same,GI50,TK-10,100000 nM
same,GI50,ACHN,79400 nM
same,GI50,M14,25100 nM
same,GI50,SF-539,50100 nM
same,GI50,HT-29,79400 nM
same,GI50,SK-MEL-28,79400 nM
same,GI50,HCC 2998,39800 nM
same,GI50,[5],31600 nM
same,GI50,SNB-19,79400 nM
same,GI50,HCT-15,39800 nM
same,GI50,UACC-62,39800 nM
same,GI50,SN12C,39800 nM
same,GI50,LOX IMVI,79400 nM
same,GI50,SK-MEL-5,39800 nM
same,GI50,SW-620,39800 nM
same,GI50,UO-31,100000 nM
same,GI50,NCI-H322M,39800 nM
same,GI50,SNB-75,39800 nM
same,GI50,OVCAR-5,79400 nM
